The list is not random: actives were taken first. Their share in the collection is about 1.3%.
Tb MetRS inh = T. brucei MetRS inhibitors, primary screen, biochemical, luminescence; purified T. brucei MetRS, ATP depletion, Kinase-Glo luminescence; 0.4% of 360,000 active; inhibition, % at 11.9 µM; AID 624268, 2012;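 active means inhibition above a per-plate cutoff of the control wells' mean inhibition plus 3 SD, cut at about 5.5% in these data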;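 further: 0% = DMSO wells median and 100% = median of wells with control inhibitor compound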
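technique = Kinase-Glo luminescence, ATP depletion format | system = purified MetRS (methionyl-tRNA synthetase) enzyme from Trypanosoma brucei | timing = 15 min preincubation, 2 h reaction, all 25 °C | evaluation = percent inhibition versus plate control medians | dosing = single dose, 11.9 µM final nominal, 0.9% final DMSO | also added = substrates ATP, L-methionine and bulk Escherichia coli tRNA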
core dimer inh = inhibitors of HCV core protein dimerization, primary screen, biochemical, TR-FRET, high-throughput | TR-FRET GST/Flag-core106 dimerization, 1536-well | inhibition, % at 5 µM | 0.33% of 300,000 active;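 active means inhibition above the mean of all tested compounds plus 3 SD, set per screening campaign, cut at about 45% in these data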
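Test system: GST/Flag-tagged HCV core106 proteins; Medium: KF-containing HEPES buffer, pH 7.45, DTT, CHAPS, BSA; Times: compound-protein-antibody incubation 4 h at 22.5 °C; Detection: TR-FRET 671 and 617 nm emission; Benchmarks: wells lacking GST-core106 and wells with excess unlabelled core106.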
HCV NS3 hel inh = inhibitors of HCV NS3 helicase, primary screen, biochemical, Cy5 molecular beacon fluorescence; Hepatitis C virus NS3 helicase; NS3 helicase DNA unwinding; inhibition, % at 10.9 µM; 0.56% of 290,000 active;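 active means inhibition above the mean of all tested compounds plus 3 SD, set per campaign, cut at about 35% in these data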;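 further: 0% = DMSO wells and 100% = thioflavine S control wells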
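Measured by: Cy5 fluorescence, 0 and 60 min reads / Assay system: NS3 helicase fragment of HCV / Control set: low DMSO, high thioflavine S at 110 µM / Times: 1 h reaction at 25 °C, ATP-initiated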
Lipid droplet = inhibitors of hepatocyte lipid droplet formation, primary screen, imaging, high-throughput imaging, BODIPY stain. AML12 mouse hepatocytes, oleate lipid droplets. inhibition, % at 6.5 µM. 0.4% of 240,000 active. AID 1656, 2009;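 active means lipid droplet intensity inhibited by at least 50%, with more than 500 cells counted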
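Assay system: AML12 mouse liver cells | Compound dosing: One dose, 6.5 µM compound | Read-out basis: Droplet intensity reduction, % inhibition | Measured by: Fluorescence imaging, 20x objective, two fields per well | Schedule: Overnight treatment with compound plus oleate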
NS3 hel confirm = HCV NS3 helicase inhibitors, retest, confirmation, biochemical, Cy5 molecular beacon fluorescence, triplicate; inhibition, % at 10.9 µM; 31% of 1,600 active; NS3 helicase DNA unwinding; shares compounds with HCV NS3 hel inh;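 active means inhibition above the mean of all tested compounds plus 3 SD, cutoff set per campaign, cut at about 36% in these data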
FID counter trip = compounds displacing fluorescent DNA intercalator, artefact control for HCV NS3 helicase inhibitor project, biochemical, FID fluorescence, triplicate; shares compounds with HCV NS3 hel inh; DNA fluorescent intercalator displacement; inhibition, % at 7.9 µM; 4% of 1,600 active; AID 1945, 2009; in the data active means inhibition above about 37%;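 further: 0% = vehicle and 100% = reference compound; higher means more displacement of ethidium bromide from the DNA hairpin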
Active calls of the source: *; / = no result shown.

SMILES	Tb MetRS inh	core dimer inh	HCV NS3 hel inh	Lipid droplet	NS3 hel confirm	FID counter trip
O=C(C[C@@H]1C/C=C/CC[C@@H](Cc2ccc(F)cc2)C(=O)O[C@@H](c2ccccc2)CNC1=O)NCCO	-0.3	/	/	/	/	/
Cc1cccc(-n2nc3c(c2NC(=O)c2ccco2)CS(=O)C3)c1C (stereo not drawn)	-0.3	-1.8	-3.9	-0.1	/	/
CCOC(=O)N1CCN(Cc2nc3c(c(=O)n(C)c(=O)n3C)n2Cc2ccccc2C)CC1	-1.4	-1.3	60.8*	/	-14.6	-43.6
CCC(C)NC(=O)c1cc2cc3ccc(OC)cc3nc2o1 (stereo not drawn)	-1.3	-3.2	38.1*	4.1	-9.8	-29.4
O=C(NCc1ccccn1)C1CCC(=O)N(Cc2ccc(Cl)cc2)C1 (stereo not drawn)	0.7	-8.7	15.0	-15.9	/	/
O=c1[nH]c2c(=O)[nH]cnc2nc1-c1ccccc1	-0.4	2.8	/	/	/	/
O=C1c2ccccc2NC2(CCCCC2)N1N=C1CCCCC1	1.1	-3.0	49.0*	31.5	-7.5	-2.6
CCCCC1=CC2=CC(=O)C(C)(OC(=O)CC)C(=O)C2=CO1 (stereo not drawn)	-0.1	17.7	/	/	/	/
CCN(CCn1cccn1)C(=O)c1cccc(OC2CCN(S(C)(=O)=O)CC2)c1	-0.2	-1.6	-0.2	0.0	/	/
Cc1cccc(N=C2NC(=O)/C(=C/C=C/c3ccco3)S2)c1	-0.2	18.9	44.4*	30.3	2.6	-7.3
COc1ccc(C(=O)CC(=O)C(=O)Nc2ccc(C)cc2Cl)cc1	-0.9	2.5	38.5*	/	-29.5	3.0
COc1cccc(C(N)=O)c1OC(=O)Cc1ccccc1F	-0.6	-0.1	39.5*	5.5	2.2	13.5
O=C1NN(c2ccc(Cl)cc2)C(=O)/C1=C\c1ccc(-c2cccc(C(=O)O)c2)o1	0.1	/	46.4*	-4.0	65.8*	14.8
CCNC(=S)N(Cc1cc2cc(C)c(C)cc2[nH]c1=O)C1CCCC1	-1.4	8.2	-6.3	-2.6	/	/
CCCCCCCCCC(=O)Nc1cccnc1	/	-0.4	4.3	6.6	/	/
Cc1cc(C)nc(NS(=O)(=O)c2ccc(NC(=O)c3ccc(N4C(=O)CCC4=O)cc3)cc2)n1	-0.9	-14.3	60.1*	-5.8	-21.4	12.1
C=CCOc1c(Cl)cc(CNc2ccc(N(C)C)cc2)cc1OC	-0.5	-42.6	50.9*	/	23.3	21.2
Cc1ccc(C(=O)C(OC(=O)c2cnccn2)c2ccccc2)cc1 (stereo not drawn)	0.4	-4.2	-8.2	10.0	/	/
COc1ccc(OC)c2sc(NC(=O)c3ccc(S(=O)(=O)N(C)C)cc3)nc12	-0.1	-6.3	40.8*	/	4.1	-23.9
O=C(O)c1ccc2c(c1)[C@@H]1C=CC[C@@H]1[C@H](c1ccccn1)N2	1.1	0.6	59.4*	/	60.0*	2.8
N=C1/C(=C\c2ccc(-c3cccc(Cl)c3)o2)C(=O)N=C2SC=C(c3ccccc3)N12	0.5	40.8	46.1*	-26.0	79.5*	17.1
COC1=C/C(=C/c2c(N)n3nc(-c4ccc(C)cc4)sc3nc2=O)C=CC1=O	-0.1	/	44.2*	19.6	25.3	-14.8
COC(=O)CN1C(=O)S/C(=C/c2ccc(N3CCCCC3)o2)C1=O	-0.3	-26.9	32.3	/	/	/
CC(=C\c1ccccc1)/C=C1/SC(=S)N(CCC(=O)O)C1=O	-1.9	3.6	51.2*	-1.1	65.0*	-9.0
CN1C(=O)Nc2cccc3cccc1c23	-0.3	-7.5	41.5*	27.6	-11.7	6.4
SMILES	Tb MetRS inh	core dimer inh	HCV NS3 hel inh	Lipid droplet	NS3 hel confirm	FID counter trip
COc1cc(/C=c2\sc3nc(=O)c(-c4ccccc4)nn3c2=O)ccc1OCCC(C)C	0.0	1.9	31.6	-7.1	/	/
N=C1/C(=C\c2ccc(-c3ccc(C(=O)O)cc3)o2)C(=O)N=C2SC=C(c3ccccc3)N12	-0.2	/	36.5*	-4.6	72.6*	13.8
Cc1c(Br)c(C(F)(F)F)nn1CC(=O)NCCCn1ccnc1	-0.8	-4.7	-9.4	13.5	/	/
O=C(O)c1ccc(NC(=S)NC(=O)c2cccc(COc3ccccc3)c2)cc1	-0.2	13.7	36.3*	-3.6	69.8*	2.4
COc1cc(OC)c(OC)cc1/C=N/n1c(COc2ccccc2)n[nH]c1=S	-0.6	-8.8	21.3	-10.5	/	/
Cc1ccc(NC(=O)CC2SC(=O)NC2=O)cc1 (stereo not drawn)	0.5	4.9	47.4*	28.8	-8.6	15.9
CCCCCCCCN1C(=O)[C@H](CC(=O)NCCCOC)C[C@@]2(C(=O)OCC)CCCC=C12	-1.4	/	/	/	/	/
CCOC(=O)c1c(-c2ccc(C)o2)csc1NC(=O)CSc1nncs1	-0.2	12.6	10.7	/	/	/
CC(=O)c1cccc(NS(=O)(=O)c2ccc(C(=O)Nc3ccccc3)cc2)c1	-0.1	-20.4	41.6*	-11.6	-18.1	-1.9
CCOc1cc(CNc2ccc(N(C)C)cc2)cc(Br)c1OCC(=O)NC(C)(C)C	-0.3	-30.7	53.3*	1.1	15.5	-5.6
COC(=O)c1sc(S(=O)(=O)Nc2ccc(C)c(C)c2)c(C(=O)OC)c1C	-0.6	4.3	-7.7	-0.1	/	/
COc1cccc(NS(=O)(=O)c2ccc3c(c2)C2C=CCC2C(c2ccc(C(=O)O)cc2)N3)c1 (stereo not drawn)	1.2	10.6	43.0*	-4.0	52.3*	41.9*
Cc1cc2nc3c(=O)n(CCc4ccccc4)c(=O)[nH]c3nc2cc1N	0.5	-3.1	38.1*	30.3	6.0	8.8
OCC1OC(c2ccc(OCc3ccccc3)cc2OCc2ccccc2)C(O)C1O (stereo not drawn)	-0.3	/	/	/	/	/
Cc1ccc(-n2nnnc2SCc2ccc(C(=O)O)cc2)cc1C	-0.1	-8.1	37.2*	1.5	-14.0	-7.0
O=C1NC(c2ccccc2)CCO1 (stereo not drawn)	-0.4	0.3	56.5*	4.9	-10.3	12.9
CCCn1c(N)c(C(=O)CN(C)CC(=O)Nc2ccc(F)cc2)c(=O)[nH]c1=O	-0.1	/	/	/	/	/
O=C(C1=C(O)C(=O)N(CCc2ccccc2)C1c1ccncc1)c1cc2ccccc2o1 (stereo not drawn)	0.1	17.2	39.2*	-1.3	13.1	-28.4
Cc1cccc2nc(-c3ccco3)c(Nc3ccc4c(c3)OCO4)n12	0.2	-3.3	40.3*	16.1	8.8	2.7
COCCN(C(=O)c1ccccc1Oc1ccccc1)c1c(N)n(CC(C)C)c(=O)[nH]c1=O	-0.6	/	/	/	/	/
COc1ccc(CNc2ncnc3cc(Cl)ccc23)cc1	1.3	-6.8	3.1	-1.8	/	/
O=S1(=O)CC(N2CCSCC2)CN1Cc1cn(Cc2ccc(F)cc2)nn1 (stereo not drawn)	-1.1	/	/	/	/	/
